Source: PubChem
zVAD death inh – L929 zVAD cell death inhibition. L929 zVAD necroptosis rescue, ATP luminescence, 24 h; with zVAD 60 µM. viability rescue, % at 10 µM. 220,000 tested, 0.38% active. AID 1377;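 active = activation, scaled between plate controls, above about 75%, limit read from the data; inactive = activation under that limit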;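 also: 0% = zVAD with DMSO and 100% = DMSO alone without zVAD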
TNF death inh – inhibitors of TNF-alpha induced necroptosis in Jurkat FADD-/- cells | 220,000 tested, 0.068% active | activation (protection from cell death), % at 10 µM | AID 463075 | Jurkat FADD-/- TNF necroptosis rescue, ATP luminescence, 24 h; 0 = TNF only, 100 = no-TNF cells;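 active = activation, meaning protection from cell death, of at least 50% relative to plate controls; inactive = activation below 50%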;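 also: necroptosis triggered by 40 ng/mL TNF-alpha added together with compound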
Rad51 HR inh – Rad51 (human) homologous recombination inhibition | hRad51 DNA strand exchange, fluorescence dequenching | inhibition, % at 10 µM | 200,000 tested, 0.085% active;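 active = inhibition above 40% at the single screening dose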;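 also: 0% = DMSO control wells and 100% = blanks with heterologous ssDNA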
Target sequence (Q06609 whole entry, looked up): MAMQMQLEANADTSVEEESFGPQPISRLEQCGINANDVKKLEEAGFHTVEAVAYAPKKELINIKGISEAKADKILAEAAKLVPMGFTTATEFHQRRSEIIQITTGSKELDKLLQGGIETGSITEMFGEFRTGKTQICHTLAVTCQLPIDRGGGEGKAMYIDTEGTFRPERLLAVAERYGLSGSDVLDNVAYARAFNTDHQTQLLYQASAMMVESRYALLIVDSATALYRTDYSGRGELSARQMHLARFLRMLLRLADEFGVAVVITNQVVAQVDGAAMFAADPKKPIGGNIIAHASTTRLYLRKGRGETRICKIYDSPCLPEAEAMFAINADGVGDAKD
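Material: Human Rad51 nucleoprotein filaments preassembled on unlabelled ssDNA | Also added: Labelled 47-mer dsDNA for strand exchange | Dosing: Single dose, 10 µM final compound | Schedule: 30-min compound preincubation and 15-min exchange, both room temperature | Technique: Fluorescence dequenching at 485/520 nm | Measure: Percent inhibition relative to plate controls and blanks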
HMGR II inh – inhibitors of class II HMG-CoA reductase from Enterococcus faecalis; purified E. faecalis HMGR, NADPH absorbance 340 nm kinetic; inhibition, % at 10 µM; 190,000 tested, 0.41% active;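 active = inhibition above a set limit, the median over all tested compounds plus 3 SD, cut at about 9.5% in these data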;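 also: enzyme runs in reverse so mevalonate oxidation gives rising NADPH absorbance; 0% = complete reaction with DMSO and 100% = background rate lacking mevalonate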
PERK inh – human PERK inhibition, primary cell-based screen; Q9NZJ5; CHO PERK-DD fusion, SEAP luminescence translation reporter; inhibition, % at 5.6 µM; 220,000 tested, 0.17% active; AID 1416;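 active = inhibition above the mean inhibition of all tested compounds plus 3 SD, set separately per screening campaign, cut at about 2.9% in these data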;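 also: PERK kinase domain activated by AP20187 dimerizer at 100 nM; 0% = DMSO with dimerizer and 100% = rapamycin at 8.4 µM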
zVAD necrop conf – confirmed blocker of zVAD induced death in L929 cells; L929 zVAD-induced necroptosis rescue, ATP luminescence, 24 h; activation (protection from necroptosis), % at 10 µM; AID 463117; 760 tested, 16% active; shares compounds with zVAD death inh;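 active = mean protection from necroptosis of at least 50% over duplicate tests; inactive = mean protection below 50%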;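 also: 0% = cells with zVAD alone and 100% = vehicle cells without zVAD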
* marks the source's active call; other numbers are inactive results. Only some compounds are listed: those with a hit (about 1% of all), similar ones and a draw of the others.

Results for Cn1cc(C=O)c2ccccc21 ?
zVAD death inh: -2; TNF death inh: 0; Rad51 HR inh: -11; HMGR II inh: 0; PERK inh: -1

What do the screens show for `CCOC(=O)c1c(N)nn(C(=O)C(C)(C)C)c1-c1ccccc1`?
zVAD death inh: 0; TNF death inh: -1; Rad51 HR inh: -6; HMGR II inh: 4; PERK inh: 2

What do the screens show for `CCNC(=O)c1c(O)c2ccccc2[nH]c1=O`?
zVAD death inh: 76*; TNF death inh: 55*; Rad51 HR inh: -5; HMGR II inh: 1; PERK inh: 1; zVAD necrop conf: 2

What do the screens show for `Cn1cc([N+](=O)[O-])c(C(=O)NCc2ccccc2)n1`?
zVAD death inh: 0; TNF death inh: 1; Rad51 HR inh: -3; PERK inh: 2

How did COc1cc2c(cc1OC)C(c1cccc([N+](=O)[O-])c1)N(C(=O)c1ccccc1C(=O)O)CC2 (centres undefined) do in these assays?
zVAD death inh: 24; TNF death inh: 1; Rad51 HR inh: 4; HMGR II inh: -12; PERK inh: 0

How did Cn1c(C(=O)NCCN2CCCCCC2)cc2c(=O)n(C)c3ccccc3c21 do in these assays?
zVAD death inh: 84*; TNF death inh: 3; Rad51 HR inh: 5; HMGR II inh: 1; PERK inh: 0; zVAD necrop conf: 10

How did Cc1ccccc1-c1cccc([C@@H]2C[C@H]3CN(Cc4cccnc4)C(=O)[C@]34CCCN24)c1 do in these assays?
zVAD death inh: 0; TNF death inh: -1; HMGR II inh: 0; PERK inh: 1

Results for COc1ccc(CN(C(=O)c2cc(=O)c3cc(C)cc(C)c3o2)C2CCS(=O)(=O)C2)cc1 (centres undefined) ?
zVAD death inh: 0; TNF death inh: 2; Rad51 HR inh: -8; PERK inh: -2

What do the screens show for `Cc1cc(C)nc(N2CCN(C(=O)CCC(=O)Nc3nnc(C(C)C)s3)CC2)n1`?
zVAD death inh: 76*; TNF death inh: -1; PERK inh: 0; zVAD necrop conf: 33

Results for COc1ccc(NC(=O)c2cc3cccc(OC)c3oc2=Nc2ccc(C(=O)O)cc2)cc1OC ?
zVAD death inh: 82*; TNF death inh: -6; Rad51 HR inh: -12; HMGR II inh: 2; PERK inh: 2; zVAD necrop conf: 11

How did CCN(CCCNC(=O)CCCOc1cc(=O)n(C)c2ccccc12)Cc1ccccc1 do in these assays?
zVAD death inh: 0; TNF death inh: -4; Rad51 HR inh: -14; HMGR II inh: -7; PERK inh: 0

How did CN1CCN(c2ccc(-c3ccnn3C(=O)Nc3cccc(C(F)(F)F)c3)cc2)CC1 do in these assays?
zVAD death inh: 84*; TNF death inh: 6; Rad51 HR inh: -9; HMGR II inh: -5; PERK inh: 1; zVAD necrop conf: 51*

Results for Oc1ccccc1N=Cc1c(O)ccc2ccccc12 ?
zVAD death inh: 84*; TNF death inh: -6; Rad51 HR inh: inactive; PERK inh: 0; zVAD necrop conf: 12

Results for Nc1c(C(=O)OCC2CCCO2)c2nc3ccccc3nc2n1-c1ccc2c(c1)OCCO2 (centres undefined) ?
zVAD death inh: 93*; TNF death inh: -7; Rad51 HR inh: -7; HMGR II inh: -3; PERK inh: -2; zVAD necrop conf: 2

What do the screens show for `Cc1ccccc1NC(=O)Cc1nnc(NC(=O)Nc2ccccc2F)s1`?
zVAD death inh: 1; TNF death inh: 4; Rad51 HR inh: 20; PERK inh: 2

How did CCOC(=O)c1ccc2ncc(-c3ccccc3)nc2c1 do in these assays?
zVAD death inh: 76*; TNF death inh: 0; Rad51 HR inh: 4; HMGR II inh: 5; PERK inh: 1; zVAD necrop conf: 1

How did COc1cc(NC(=O)c2ccno2)cc(C(=O)Nc2cccc(C(F)(F)F)c2)c1 do in these assays?
zVAD death inh: 2; TNF death inh: 3; Rad51 HR inh: -4

How did COCCNC(=O)c1cc(Sc2nnc(C)s2)nc2ccccc12 do in these assays?
zVAD death inh: 75*; TNF death inh: 4; Rad51 HR inh: 0; PERK inh: -1; zVAD necrop conf: 8

Results for CCNc1nc(NCC)nc(Oc2ccc(N)cc2)n1 ?
zVAD death inh: 78*; TNF death inh: 0; Rad51 HR inh: 1; HMGR II inh: -7; PERK inh: -1; zVAD necrop conf: 30
